ChEMBL document CHEMBL1153737, “Synthesis and antiprotozoal activity of 4-arylcoumarins” (Eur J Med Chem, 2010)

Columns and labels:
Plasmodium falciparum = assay: Antiplasmodial activity against multidrug-resistant Plasmodium falciparum W2 infected human erythrocytes after 48 hrs by flow cytometry; assay type: functional, organism-based; conditions: W2, 48 h
[1] = Selectivity index, ratio of IC50 for human THP1 cells to IC50 for Leishmania donovani MHOM/IN/80/DD8 amastigotes; assay type: toxicity, cell-based, THP-1; conditions: read-out: Ratio IC50
How it was run: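 SI Ama computed as IC50 on THP1 cells divided by IC50 on intracellular L. donovani amastigotes, with amastigote IC50 taken from three independent experiments.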

Leishmania donovani [2] = assay: Antileishmanial activity against Leishmania donovani MHOM/IN/80/DD8 promastigotes assessed as parasite viability after 48 hrs by Alamar blue assay; assay type: functional, organism-based; conditions: MHOM/IN/80/DD8, 48 h
How it was run: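 Late log-phase promastigotes in complete RPMI (10% FCS, L-glutamine/penicillin–streptomycin) with 10% Alamar Blue and a range of compound concentrations, final DMSO <0.5%. Incubated 48 h at 27 °C. Viability read as Alamar Blue reduction by absorbance at 570 and 630 nm.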

THP-1 = assay: Cytotoxicity against human THP1 cells assessed as cell viability after 72 hrs by Alamar blue assay; assay type: cell-based; conditions: THP-1, 72 h
Leishmania donovani [3] = assay: Antileishmanial activity against Leishmania donovani MHOM/IN/80/DD8 amastigotes infected in human THP1 cells assessed as decrease of infected macrophages after 72 hrs by Giemsa staining; assay type: functional, organism-based; conditions: MHOM/IN/80/DD8, THP-1, 72 h
How it was run: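 THP1 monocytes (10⁵ cells/ml) differentiated to adherent macrophages with phorbol myristate acetate in complete RPMI, 48 h at 37 °C, 6% CO₂. Infected with stationary-phase promastigotes at cell:parasite ratio 1/10 for 24 h, then washed four times. Compound dilutions added in duplicate chambers for 72 h at 37 °C. Cells methanol-fixed and Giemsa-stained. Amphotericin B and DMSO controls included.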

[4] = Selectivity index, ratio of IC50 for human THP1 cells to IC50 for Plasmodium falciparum W2; assay type: toxicity, cell-based, THP-1; conditions: read-out: Ratio IC50

SMILES	IC50 (Plasmodium falciparum) [µM]	selectivity ratio [1]	IC50 (Leishmania donovani [2]) [µM]	IC50 (THP-1) [µM]	IC50 (Leishmania donovani [3]) [µM]	selectivity ratio [4]
COc1ccc2oc(=O)cc(-c3ccc(OC)c(OC)c3)c2c1	> 160	> 29.6	> 160	> 160	5.4	–
COc1ccc(-c2cc(=O)oc3cc(OC)c(OC)cc23)cc1OC	> 117	> 265	> 292	> 292	1.1	–
C[C@@H]1[C@H](O)[C@@H](C)/C=C/C=C/C=C/C=C/C=C/C=C/C=C/[C@H](O[C@@H]2O[C@H](C)[C@@H](O)[C@H](N)[C@@H]2O)C[C@@H]2O[C@](O)(C[C@@H](O)C[C@@H](O)[C@H](O)CC[C@@H](O)C[C@@H](O)CC(=O)O[C@H]1C)C[C@H](O)[C@H]2C(=O)O [AMPHOTERICIN B]	–	140	–	14	0.1	–
COc1ccc(-c2cc(=O)oc3ccccc23)cc1OC	12	> 6.7	> 176	> 176	26.4	> 14.7
COc1cc(-c2cc(=O)oc3cc(OC)c(OC)cc23)ccc1O	22.5	> 4.5	94.2	> 137	30.4	> 6.1
COc1ccc(-c2cc(=O)oc3cc(OC)c(OC)c(OC)c23)cc1OC	25.8	18.1	> 78	78	4.3	3
COc1cc2oc(=O)cc(-c3ccc(O)cc3)c2cc1OC	> 67	–	> 67	> 67	> 67	–
COc1ccc2c(-c3ccc(OC)c(OC)c3)cc(=O)oc2c1	64	–	25.6	64	> 25	1
